Screens deposited in PubChem BioAssay by several laboratories.
Cardio protect – protects H9c2 cardiomyocytes from peroxide injury; H2O2 injury protection, ATPLite, 2 h; protection from H2O2 cell death, % at 20 µM; 360,000 tested, 0.63% active; AID 588492;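 active = compounds giving at least 50% protection of heart cells from peroxide-induced death in the single-dose screen, raw or plate-pattern-corrected value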;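 note: 0% = DMSO wells with peroxide and 100% = DMSO wells without peroxide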
Tn7 DDE FP – DD(E)-Tn7 binding inhibition, primary FP screen. 370,000 tested, 0.13% active. FP displacement of FITC-Tn7 peptide from fibrin DD(E); 0% = median of compound wells per plate. P02675. inhibition, % at 8.3 µM;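 active = inhibition above the mean of compounds falling within the control limits plus 3 SD of them, cut at about 14% in these data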;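 note: 0% = plate median of compound wells and 100% = 10 µM Aha-Tn7 peptide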
Target sequence (P02675 whole entry, looked up): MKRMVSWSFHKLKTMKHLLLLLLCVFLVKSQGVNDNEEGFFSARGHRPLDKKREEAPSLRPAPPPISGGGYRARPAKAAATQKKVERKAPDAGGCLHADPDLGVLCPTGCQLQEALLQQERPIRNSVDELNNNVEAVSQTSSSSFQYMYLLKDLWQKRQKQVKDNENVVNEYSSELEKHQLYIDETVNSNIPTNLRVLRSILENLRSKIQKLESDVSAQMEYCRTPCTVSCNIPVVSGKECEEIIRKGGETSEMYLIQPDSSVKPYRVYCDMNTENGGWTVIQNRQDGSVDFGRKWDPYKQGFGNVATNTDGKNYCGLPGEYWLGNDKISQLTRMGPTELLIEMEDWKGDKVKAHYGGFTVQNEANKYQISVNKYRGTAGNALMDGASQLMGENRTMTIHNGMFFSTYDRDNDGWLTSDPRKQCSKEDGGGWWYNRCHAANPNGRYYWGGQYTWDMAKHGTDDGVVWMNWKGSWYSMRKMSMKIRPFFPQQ
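Assay system: human fibrin DD(E) protein / Input: 2 µM fibrin DD(E) / Benchmarks: high control of 10 µM Aha-Tn7 peptide / Measured by: fluorescence polarization of the labelled Tn7 tracer / Medium: Tris buffer with calcium and detergent, pH 7.8 / Timing: 10 min compound pre-incubation, 3 h probe incubation at room temperature / Repeats: one replicate per compound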
MT1-MMP act inh – inhibitors of human MT1-MMP activation | 360,000 tested, 0.061% active | AID 651647 | GFP/RFP ratio change, % at 20 µM | P50281 | HT1080 RFP-PRO-GFP cells, GFP/RFP ratio fluorescence, overnight; percent of plate control window, DMSO zero;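 active = GFP/RFP ratio change of at least 30% with cell ATP level not reduced by more than half and red fluorescence within 50% of control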
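Assay system: HT1080 RFP-PRO-GFP cells. Benchmarks: DMSO vehicle wells and RFP-L50D-GFP reporter cell wells. Times: overnight cell settling, then overnight compound exposure, 37 °C, 5% CO2. Compound: 20 µM single dose, 1% DMSO. Read-out basis: GFP/RFP fluorescence ratio.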
DDE Tn6 FP inh – inhibitors of Tn6 peptide binding to human fibrin DD(E) | Fibrin DD(E) TRITC-Tn6 fluorescence polarization displacement | inhibition, % at 8.3 µM | 370,000 tested, 0.21% active | AID 720509;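 active = inhibition above a per-campaign cutoff: mean of compounds within control limits plus 3 SD, cut at about 15% in these data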;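 note: 0% = median of all compound wells on the plate and 100% = blocking peptide control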
H9c2 TAG inh – triacylglycerol accumulation inhibition. inhibition, % at 12.5 µM. H9c2 cells, Nile Red lipid (TAG) fluorescence; cells loaded with 200 µM oleic acid. 230,000 tested, 0.66% active;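 active = pattern-corrected inhibition of lipid staining of at least 50% with the nuclear-stain viability signal not falling by more than 50%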;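 note: 0% = DMSO wells and 100% = triacsin C control wells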
DAGLB inhibitor – diacylglycerol lipase beta (human) inhibition; Q8NCG7; HEK293T DAGLB membrane lysate, EnzChek fluorogenic substrate; inhibition, % at 5.17 µM; 340,000 tested, 0.059% active; AID 504411; in the data active = inhibition above about 34%;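 note: 0% = enzyme with vehicle and 100% = wells lacking enzyme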
H9c2 TAG conf – triacylglycerol accumulation inhibition, confirmation; 990 tested, 71% active; AID 651629; inhibition, % at 12.5 µM; H9c2 lipid accumulation, Nile Red fluorescence; cells loaded with 200 µM oleic acid; shares compounds with H9c2 TAG inh;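 active = mean inhibition across replicates of 40% or more; inactive = mean inhibition below 40%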;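 note: plate controls were DMSO only wells for no effect and Triacsin C treated wells for full effect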
* = called active by the depositor; · = not tested or not shown; ! = not confirmed by another sample. Hits are enriched below; roughly 1.4% of the tested compounds scored in any of these assays.

SMILES | Cardio protect | Tn7 DDE FP | MT1-MMP act inh | DDE Tn6 FP inh | H9c2 TAG inh | DAGLB inhibitor | H9c2 TAG conf
COc1cc(C#Cc2c(-c3cncn3C)n(C)c3ccc(-c4cnc(N5CCOCC5)nc4)cc23)cc(OC)c1 | 9 | 1 | -11 | 3 | 73* | -3 | 65*
O=C(Nc1ccc(C(O)(C(F)(F)F)C(F)(F)F)cc1)c1ccccc1C(F)(F)F | · | 5 | · | 5 | · | · | ·
COc1cc(NC(=O)c2csc(N)n2)cc(C(=O)Nc2cccc(C(F)(F)F)c2)c1 | 20 | 2 | 8 | 0 | 59*! | 1 | 50*
CCN(C)C(=O)CNc1nnnn1-c1ccccc1 | · | -2 | · | -10 | · | · | ·
COCc1cccc(-c2cc(C(=O)OC)c3n(c2=O)CCC3)c1 | · | 0 | · | -2 | · | · | ·
O=C1NC(=S)SC1=Cc1ccccc1Cl | -17 | -3 | 5 | -1 | 7 | 18 | ·
CCOc1ccc(C(=O)Nc2nnc(NC(=S)Nc3ccccc3)s2)cc1 | -26 | -2 | 7 | 0 | 51* | 3 | 42*
O=C(c1ccoc1)N1CCN(c2cc(-c3cccc(F)c3)nc3cc(-c4cccc(Cl)c4)nn23)CC1 | -15 | -6 | 7 | 3 | 57* | 1 | 49*
C[C@@H]1COc2cc(Br)ccc2S(=O)(=O)N1Cc1cn(Cc2ccc(C(F)(F)F)cc2)nn1 | · | -5 | · | -8 | · | · | ·
N#Cc1ccc(/C=C2\CC3(OC(=O)c4ccccc4)CCCN2C3)cc1 (centres undefined) | · | -5 | · | 0 | · | · | ·
COc1cc([C@@H]2c3cc4c(cc3[C@H](O)[C@H]3COC(=O)[C@H]23)OCO4)cc(OC)c1OC | 6 | 6 | 14 | -5 | 50* | -2 | 49*
CN(C)c1ncnc2c1ncn2[C@H]1CN(C2CCCC2)C[C@@H](CO)O1 | 10 | 8 | -1 | 6 | 12 | · | ·
NC(=O)c1cccc(N=Cc2cc(Cl)cc(Cl)c2O)c1 | 48 | 4 | 0 | -5 | 21 | 7 | ·
COc1ccc(N2CCN(CC(=O)c3c(C)n(C)c4ccc(OC)cc34)CC2)cc1 | 3 | -2 | -6 | 4 | 55* | · | -92
O=C(NCCc1c[nH]c2ccccc12)C1CCC(Cn2c(=S)[nH]c3ccccc3c2=O)CC1 (centres undefined) | 0 | 2 | -8 | 2 | 65* | 8 | 61*
COc1ccc(-c2sc3ccc(N4CCOCC4)cc3c2C#CCCO)cc1 | -1 | 1 | -2 | 4 | 51* | 4 | 55*
CCC/C(=C1/c2ccccc2C(=O)N1c1ccccc1)c1ccc(C=O)o1 | · | 3 | · | 10 | · | · | ·
COC[C@@H]1CCCN1c1cccc2c1S(=O)(=O)N1CC[C@@H](C1)O2 | · | -2 | · | -6 | · | · | ·
CNC(=S)NN=C(C)c1ccc(OC)cc1O | -8 | 2 | 0 | -7 | 72* | 2 | 41*
CO[C@H]([C@H](C)/C=C/N(C)C=O)[C@@H](C)C(=O)CC[C@H](C)[C@H](O)[C@H](C)[C@H]1OC(=O)/C=C/C(C)=C/C[C@H](O)C[C@@H]2C=CC[C@@H](C[C@H](OC)C(C)(O)[C@@H](OC)C[C@@H](OC)[C@@H]1C)O2 (some centres undefined) | · | -6 | · | -3 | · | · | ·
C=CCN(c1ccccc1OC)S(=O)(=O)c1cccc(C(=O)NCc2cccs2)c1 | -9 | -2 | -9 | 7 | -18 | -1 | ·
CCN1CCN(c2ncc3c(n2)CC(c2cc(OC)c(OC)c(OC)c2)CC3=O)CC1 (centres undefined) | 1 | -3 | -17 | 2 | 60* | 1 | 82*
COc1cc(C(=O)NC2CCCCN(C(C)C)C2=O)cc(OC)c1OC (centres undefined) | · | 10 | · | 0 | · | · | ·
O=c1cc(-c2ccccc2)[nH]c2ccc(F)cc12 | 21 | -2 | 9 | -4 | 65* | -1 | 52*
Cc1c(C(=O)NCCC2=CCCCC2)oc2ccc(S(=O)(=O)N3CCC4(CC3)OCCO4)cc12 | 28 | 2 | 3 | 6 | 52* | -4 | 33
SMILES | Cardio protect | Tn7 DDE FP | MT1-MMP act inh | DDE Tn6 FP inh | H9c2 TAG inh | DAGLB inhibitor | H9c2 TAG conf
Cc1cc2c(cc1C)CSC(c1ccccc1OC(=O)C(C)C)SC2 | -4 | -6 | -2 | -11 | 52* | -8 | 24
COC(=O)[C@]12C[C@H](CC(=O)NCCC(C)C)C(=O)N(CCc3ccc(OC)c(OC)c3)C1=C[C@H](C1CCCC1)O[C@@H]2C | · | 3 | · | -5 | · | · | ·
C=CC[C@@H](CC(=O)N(CCO)Cc1ccccc1)C(=O)N[C@H](COC(=O)[C@@H](CC=C)Cc1ccc(F)cc1)C(C)(C)C | -2 | 0 | -43 | 7 | 85* | -12 | 89*
CN(C)CC(=O)N[C@@H]1C[C@@H]2O[C@@H](CO)CC[C@@H]2O[C@@H]1CCc1ccc(C#Cc2ccccc2)cc1 | · | 8 | · | -1 | · | · | ·
COc1ccc(-c2ccc3[nH]c4c(c3c2)CCN2C(=O)[C@@H]([C@H](C)O)[C@@H](N(C)C(=O)Nc3cc(Cl)cc(Cl)c3)C[C@@H]42)cc1 | -20 | 2 | -11 | -1 | 62* | -2 | 63*
COc1ccc(NC(=O)C2(C)Cc3c(-c4cccc(NC(C)=O)c4)ccnc3O2)cn1 (centres undefined) | 29 | 0 | 13 | -3 | 58* | · | 52*
Cc1ccc(CN2CCCCC(NC(=O)Nc3ccccc3-c3ccccc3)C2=O)cc1 (centres undefined) | · | 4 | · | -8 | · | · | ·
CCCCOCCCNC(=O)C[C@H]1C[C@@]2(C(=O)OC)C(=C[C@H](C(C)C)O[C@@H]2C2CC2)N(CCC2=CCCCC2)C1=O | · | -6 | · | -4 | · | · | ·
COc1ccc(C)cc1-n1c(=O)c2ccccc2c2ccccc2c1=O | 6 | -10 | 5 | 0 | -1 | -9 | ·
CC(C)CN1C(=O)C[C@]2(C(=O)N(C)c3ccc(NC(=O)c4cc(F)ccc4F)cc32)C1c1ccccc1 (some centres undefined) | · | -3 | · | 1 | · | · | ·
CNC(=O)c1ccc(-c2sc3nc(N4CCOCC4)c4c(c3c2N)CCCC4)o1 | 80* | -1 | 0 | -8 | 51* | 6 | 74*
CC(C)c1ccc(NC(=O)Nc2nc(C(N)COCc3ccccc3)cs2)cc1 (centres undefined) | -12 | -2 | 8 | -11 | 83* | · | 102*
CCC(=O)N1CCc2cc(Br)c(S(=O)(=O)NCCCN(C)Cc3ccccc3)cc21 | · | 1 | · | -3 | · | · | ·
CCN(CC)c1nc(C)nc2c1nnn2Cc1ccccc1 | · | 7 | · | 0 | · | · | ·
O=C(NC1CCCCC1)C(c1ccccc1)N(Cc1ccc2c(c1)OCO2)C(=O)c1cnsn1 (centres undefined) | 14 | 4 | -15 | 0 | 59* | -7 | 41*
CN(C)c1cccc(/C=C2\CC3(OC(=O)c4ccc(F)cc4)CCCN2C3)c1 (centres undefined) | · | 3 | · | 4 | · | · | ·
COC(=O)[C@@]12CCCCC=C1N(CCc1ccc(Cl)cc1)C(=O)[C@H]2CC(=O)NCCC(C)C | · | 6 | · | -1 | · | · | ·
Cc1noc(C)c1-c1ccc2ncnc(NCC3CCCCN3C)c2c1 (centres undefined) | 2 | 1 | 16 | -15 | 62* | -3 | 51*
Cn1nnc2c[n+](CC(=O)c3ccc(Cl)cc3)cc(Br)c21 | 4 | -4 | -8 | 0 | 59* | · | 69*
